According to PubChem BioAssay AID1040 (The Scripps Research Institute Molecular Screening Center, 2008):
Screen size: about 200,000 compounds; about 2,000 (1%) were called active.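 The calls were made as follows: active = inhibition above the campaign mean inhibition of all tested compounds plus 3 SD (cut at about 20% in these data); inactive = the rest.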 For the sample, actives were picked, then their nearest neighbours and some compounds at random.

The compounds below were run against Neuropeptide Y receptor type 1 (Homo sapiens) (UniProt P25929) (assay: blockers of human neuropeptide Y Y1 receptor – cell-based, primary screen (AID 1040;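 also: 0% = DMSO wells given NPY plus isoproterenol and 100% = isoproterenol alone without NPY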)). Settings: HEK293-CNG Y1 cells, membrane potential fluorescence; at 3.6 µM; active compounds read high; NPY at EC95, then isoproterenol.
Method in brief: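 Material: Y1- and CNG-channel-expressing HEK293 cells / Probe or stimulus: NPY 25 nM then isoproterenol 1 µM plus Ro 20-1724 25 µM / Doses: 3.6 µM single dose, DMSO 0.4% / Schedule: compound incubation 1 h at room temperature, readout 45 min post-stimulation / Signal: membrane potential fluorescence / Benchmarks: isoproterenol-only wells as full block versus NPY-plus-isoproterenol wells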

Chain of Neuropeptide Y receptor type 1 (Homo sapiens) (P25929 whole entry, looked up): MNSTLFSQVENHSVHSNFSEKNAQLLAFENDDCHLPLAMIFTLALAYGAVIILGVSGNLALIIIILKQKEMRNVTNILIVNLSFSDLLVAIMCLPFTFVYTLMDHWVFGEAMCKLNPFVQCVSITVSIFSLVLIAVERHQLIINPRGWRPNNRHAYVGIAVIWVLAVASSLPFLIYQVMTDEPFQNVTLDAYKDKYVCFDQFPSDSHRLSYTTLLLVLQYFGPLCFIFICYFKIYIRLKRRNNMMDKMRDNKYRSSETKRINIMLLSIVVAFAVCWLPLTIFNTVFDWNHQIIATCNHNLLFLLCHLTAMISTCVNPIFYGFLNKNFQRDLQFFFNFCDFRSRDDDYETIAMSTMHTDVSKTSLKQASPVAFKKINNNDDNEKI

inhibition, inactive:
COc1ccc(-c2nnc(SCC(=O)c3ccc4c(c3)OCCO4)o2)cc1 -4.74%
Cc1nc(Nc2ccc(S(=O)(=O)N3CCCC3)cc2)c2nnn(Cc3ccccc3)c2n1 -11%
CC1(C)C2CC=C(/C=N/NC(=O)C3CC3)C1C2 (stereo not given) 4.14%
CN1CCNC(=O)C1CC(=O)NCCC1=CCCCC1 (stereo not given) 1.21%
COc1ccc(-n2nc3c(c2NC(=O)c2ccc(N4C(=O)CCC4=O)cc2)CSC3)cc1 2.78%
COCCNC(=O)COc1ccc(C)c(C)c1 -3.6%
Fc1ccc2nc(-c3ccccc3)nc(SCc3nnc(-c4ccccc4)o3)c2c1 2.58%
CCCCCCn1c(CN2CCCCC2)nc2c1c(=O)n(C)c(=O)n2C 11.1%
CCCOc1ccccc1C1CC(=O)Nc2cc3c(cc21)OCO3 (stereo not given) 8.29%
COc1ccc2nc(Nc3nc4ccc(NC(C)=O)cc4s3)sc2c1 -4.47%
COC(=O)c1ccc(/C=N/OCC(=O)Nc2cc(F)ccc2F)cc1 11.1%
Cc1cccc(NC(=S)NC23CN4CN(CN(C4)C2)C3)c1 -0.45%
Cc1cc(C)c(OCCN2CC(C)OC(C)C2)c(Br)c1 (stereo not given) 9.03%
O=C(NCC1CCCO1)c1ccc2ccccc2n1 (stereo not given) 2.64%
Cc1ccc(OCC(=O)N/N=C/c2ccncc2)cc1 0.98%
Cc1cc(C)nc(NS(=O)(=O)c2ccc(N/C=C\C(=O)c3cccs3)cc2)n1 1.24%
CCc1ccc(OCC(=O)OCC(=O)c2c(N)n(C)c(=O)n(C)c2=O)cc1 -0.61%
Cc1cccc(N2CCC(NCc3c(C(=O)N4CCCCC4)nc4c(C)cccn34)CC2)c1 11%
Cc1ccccc1NC(=O)Cn1c(=O)n(CC2CCCO2)c(=O)c2ccccc21 (stereo not given) 0.4%
O=C(CN1C(=O)/C(=C\c2ccc(C(F)(F)F)cc2)Sc2ccccc21)NCc1ccco1 10.7%
COC(=O)c1ccc(C2C(Oc3ccccc3C)C(=O)N2CCc2ccc(OC)c(OC)c2)cc1 (stereo not given) 8.91%
COc1ccccc1NC(=O)CCCc1c[nH]c2ccccc12 11.1%
CC(C[N+](C)(C)C)OC(N)=O (stereo not given) -2.3%
Cc1cc(SCC(=O)c2ccccc2)nc(SCC(=O)c2ccccc2)n1 18.3%
COc1ccc(C(CCNCc2ccccc2F)c2ccc(F)cc2)cc1 (stereo not given) 9.35%
Cc1ccc(S(=O)(=O)N2CCOCC2)cc1C(=O)NC(=S)N(Cc1ccccc1)C(C)C 1.17%
OCC1(Cc2ccccc2)CCN(Cc2cc3ccccc3o2)CC1 9.75%
c1ccc2[nH]c(-c3nc4ccccc4[nH]3)nc2c1 0.38%
Cc1ccsc1C(C(=O)NC1CCCCC1)N(C(=O)Cc1cccs1)C1CC1 (stereo not given) 4.38%
O=C(CCCn1c(SCC(=O)c2ccc(F)cc2)nc2ccccc2c1=O)NCc1ccco1 3.6%
COc1ccc(C(CC(=O)O)NC(=O)Cc2ccccc2)cc1 (stereo not given) -4.05%
O=C(CN1C(=O)NC2(CCCC2)C1=O)NCC1CCCO1 (stereo not given) -1.75%
O=C(CN1CCCCC1)Nc1ccccc1Cl -2.44%
Cc1nc(-c2ccccc2)cn2c1nc1ccccc12 5.56%
CC(=O)c1c(C)[nH]c(C(=O)COC(=O)c2cccc(S(=O)(=O)N(C)c3ccccc3)c2)c1C 2.37%
COc1ccccc1NC(=O)CSc1nc2sc(C)c(C)c2c(=O)n1Cc1ccco1 9.58%

inhibition, active:
CCCCc1c(O)nc2n(c1=O)CCS2 20.6%
CCCCCCCCn1c2c(c(=N)c3c1CCC3)CCCC2 81.5%
COc1ccccc1N(C(=O)Cn1nnc2ccccc21)C(C(=O)NCc1ccco1)c1ccc(C)o1 (stereo not given) 21.5%
COc1ccc(OC)c(NC(=O)CSc2nc(N)c(-c3ccccc3)c(=O)[nH]2)c1 30.3%
N=c1c2c(-c3ccccc3)c(-c3ccccc3)oc2ncn1Cc1ccco1 25.5%
OC(COCCC12CC3CC(CC(C3)C1)C2)CN1CCCCC1 (stereo not given) 26.9%
O=C(Nc1ccccc1N1CCN(c2ccccc2)CC1)c1cccc(F)c1 44.1%
CCCOc1ccc(C(=O)C(CCC(CNCC)C(=O)c2ccc(OCCC)cc2)CNCC)cc1 (stereo not given) 41.9%
Cc1cc(C)c2[nH]c(=O)c(CN(Cc3ccccc3)C(=S)NCCCN(C)C)cc2c1 25.1%
